# DTT redox prof: compounds producing H2O2 with reducing agent – biochemical, NIH compound library profiling, artefact control for MLSCN library redox annotation, primary screen | DTT-dependent redox cycling H2O2, phenol red/HRP absorbance; 100% = 100 µM peroxide control, 0% = buffer | activation, % at 10 µM | 200,000 tested, 0.03% active;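 active = activation of at least 50% relative to the plate's high and low controls in the primary single-dose screen; inactive = activation below 50%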;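 note: compound incubated with DTT at 0.8 mM final as the reducing agent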
# G6PDH counter: inhibits Leuconostoc G6PDH, flagging false hits in G6PDH-based assays; inhibition, % at 5 µM; AID 1020; 200,000 tested, 0.12% active; Purified L. mesenteroides G6PDH, diaphorase/resazurin coupled fluorescence, 45 min
# Diaph inh CS: inhibits diaphorase or chemically oxidizes, flagging diaphorase assay artifacts | 190,000 tested, 0.69% active | diaphorase resazurin-to-resorufin fluorescence, NADH, 16 min; bacterial (C. kluyveri) enzyme, not human | inhibition, % at 20 µM | AID 1217;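 active = primary screen inhibition at 20 µM above a set limit, cut at about 50% in these data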;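 note: plate controls were DMSO with full reaction for no effect and wells lacking NADH for full effect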
#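 Assay system – diaphorase enzyme from Clostridium kluyveri · Amount – diaphorase 0.14 U/mL (working solution) · Times – reaction incubation of 16 min at room temperature · Controls – No-NADH positive control and DMSO neutral control · Signal – resorufin fluorescence 544/590 nm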
# Diaphorase act: counter-screen for diaphorase-based assays: diaphorase activators and chemical reducers. Diaphorase/resazurin coupled assay, resorufin fluorescence, 16 min; active compounds read high; 1 = vehicle wells, 0 = NADH-free wells. activation factor at 20 µM. 190,000 tested, 0.005% active. AID 1229;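 active = diaphorase activity raised at least twofold by the compound at 20 µM; inactive = activation factor below 2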
#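 Material: Purified diaphorase enzyme from Clostridium kluyveri | Buffer or medium: 50 mM HEPES pH 7.4 with 4.542 mM MgCl2, 0.005% Tween 20 | Times: 16 min enzyme reaction, ambient temperature | Signal: Red resorufin fluorescence at 544/590 nm excitation/emission | Measure: Increased resorufin signal from activators or reducing compounds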
# L major viab: inhibitors of Leishmania major promastigote growth; 200,000 tested, 9% active; AID 1063; inhibition, % at 10 µM; Leishmania major promastigotes, resazurin fluorescence viability;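 note: promastigotes grown with compound for 44 hours at 28 °C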
# PfG6PD inh: PfG6PD (Plasmodium falciparum) enzyme inhibition; 350,000 tested, 0.78% active; PfGluPho enzyme, NADPH resazurin-diaphorase fluorescence; inhibition, % at 20 µM;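 active = inhibition reaching at least a set limit at 20 µM in the primary screen, cut at about 59% in these data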;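 note: 0% = DMSO wells with substrate and 100% = DMSO wells lacking glucose-6-phosphate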
# PfGluPho conf: PfG6PD inhibition, single-dose confirmed. shares compounds with PfG6PD inh. recombinant PfGluPho, NADPH-diaphorase-resazurin fluorescence. inhibition, % at 20 µM. 2,400 tested, 34% active;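 active = inhibition of at least 50% at 20 µM in any single replicate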;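 note: 0% = DMSO with substrate and 100% = DMSO lacking glucose-6-phosphate substrate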
# Diaph ctr 10uM: counter-screen for P. falciparum G6PD inhibitors: diaphorase inhibitors, oxidizers. 820 tested, 39% active. diaphorase-coupled resazurin reduction, fluorescence, NADPH 10 uM. inhibition, % at 20 µM. shares compounds with PfG6PD inh. AID 504862;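 active = average inhibition reaching 50% or more with the compound at 20 µM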;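 note: resorufin red fluorescence formed as diaphorase reduces resazurin using NADPH; 0% = DMSO with enzyme and 100% = DMSO without enzyme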
# Diaph ctr 30uM: diaphorase inhibition or oxidation at 30 uM NADPH. shares compounds with PfG6PD inh. 820 tested, 29% active. Diaphorase/resazurin coupled assay, resorufin fluorescence. inhibition, % at 20 µM;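 active = inhibition averaging 50% or more, tested at 20 µM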;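 note: 0% = DMSO with enzyme and 100% = DMSO wells lacking diaphorase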
# * hit, by the source's call; · = no result given. The entries come from a sample that favours hits as a whole. Cut-off read from the data, not from the text of the source, unless noted: active = inhibition above about 50%; inactive = the rest.
SMILES,DTT redox prof,G6PDH counter,Diaph inh CS,Diaphorase act,L major viab,PfG6PD inh,PfGluPho conf,others
CN(C)c1ccc(C=c2c3cc([N+](=O)[O-])ccc3n3c2cc(-c2ccccc2)[n+]3C)cc1,·,·,·,·,·,120*,93*,Diaph ctr 10uM=24;Diaph ctr 30uM=24
Cn1cc(C2=C(c3ccc(Cl)cc3Cl)C(=O)NC2=O)c2ccccc21,·,·,·,·,·,66*,-1,
COc1ccc(N2CSC3=C(C#N)C(c4ccc(OC)c(OC)c4)CC(=O)N3C2)c(OC)c1 (stereo not given),-3,43,58*,0.4,6,80*,65*,Diaph ctr 10uM=5;Diaph ctr 30uM=11
COc1ccc(CCN2C(=O)CC(NNC(=O)c3cccc(O)c3)C2=O)cc1 (stereo not given),0,-10,8,0.9,44,0,·,
CSC(=S)NN=C(C)c1cccc(C)n1,·,·,·,·,·,95*,30,
COc1ccc(CN(C2CC2)S(=O)(=O)c2ccccc2Br)cc1,·,·,·,·,·,5,·,
Cc1ccccc1OCC(=O)N/N=C/c1cccc(Oc2ccc([N+](=O)[O-])cc2[N+](=O)[O-])c1,0,-41,38,0.6,74*,127*,93*,Diaph ctr 10uM=87*;Diaph ctr 30uM=71*
CCc1c(C)nc2cc(-c3ccc(OC)c(OC)c3)nn2c1NCC1CC1,0,-1,4,1,101*,62*,6,
O=C(NCC1CCCO1)c1ccc2c(c1)N(Cc1ccccc1)CCS2 (stereo not given),·,·,·,·,·,12,·,
COc1ccc(NC(=O)c2oc3ccccc3c2CSC)cn1,·,·,·,·,·,73*,29,
CCOc1ccc(-c2nnc(SCc3nnc(-c4ccccc4)o3)n2-c2ccccc2F)cc1,0,12,27,0.7,99*,85*,37,
Cc1cc(C)c2nc3sc(C(=O)N4CCOCC4)c(N)c3cc2c1,·,·,·,·,·,65*,24,
COc1ccccc1CNC(=O)CCCNC(=O)Cn1cnc2sc(C)c(C)c2c1=O,·,·,·,·,·,-2,·,
CCOc1ccccc1NC(=S)Nn1cnnc1,·,·,·,·,·,62*,30,
CC(C)CC(NC(=O)OC(C)(C)C)c1cn([C@@H](Cc2ccc(O)cc2)C(=O)N2CCN(C(=O)OC(C)(C)C)CC2)nn1 (stereo not given in full),0,10,-6,1.1,0,15,·,
CN(C)c1ccc(C(CNC(=O)Cc2cccc3ccccc23)N(C)C)cc1 (stereo not given),·,·,·,·,·,2,·,
COc1cc(CC(=O)Nc2sc3c(c2C(N)=O)CCCC3)cc(OC)c1OC,·,·,·,·,·,5,·,
C/C(=N\N=C\c1ccccc1)c1nnn(-c2nonc2N)c1C,-4,5,4,1,2,-13,·,
Cc1ccc2nc(-c3sc4nc(C)cc(C)c4c3N)[nH]c2c1,1,2,2,1,-2,77*,12,
Cc1cc(-n2c(C)cc(C(=O)COc3ccc4ccc(=O)oc4c3)c2C)no1,-1,0,21,0.8,17,89*,39,
Cc1ccc2oc(C(=O)N(Cc3ccccc3)C3CCS(=O)(=O)C3)c(C)c2c1 (stereo not given),·,·,·,·,·,2,·,
CSc1cccc(NC(=O)CSc2ccc(C)cc2)c1,0,-2,12,0.9,-2,2,·,
O=S(=O)(c1cccs1)N1CN(Cc2ccco2)c2nc3ccccc3nc21,·,·,·,·,·,93*,44,
COc1ccc(C(=O)Nc2nnc(C(F)(F)F)s2)cc1,2,2,16,0.8,2,118*,96*,Diaph ctr 10uM=89*;Diaph ctr 30uM=62*
COc1cc(C(=O)O/N=C2/C=C(C)C(=O)C=C2C)cc(OC)c1OC,0,21,27,0.7,93*,61*,57*,Diaph ctr 10uM=27;Diaph ctr 30uM=8
SMILES,DTT redox prof,G6PDH counter,Diaph inh CS,Diaphorase act,L major viab,PfG6PD inh,PfGluPho conf,others
CN1CCN(CC(O)COc2ccc(OCC(O)CN3CCN(C)CC3)cc2)CC1 (stereo not given),2,4,-11,1.1,0,-9,·,
Cc1cc(NC(=O)c2ccc(C)c(C)c2)no1,·,·,·,·,·,1,·,
CCOCCCn1c(SCC(=O)/C(C#N)=C(\C)N)nc2ccccc2c1=O,0,10,9,0.9,23,5,·,
COc1ccc(CN(Cc2cccn2C)S(=O)(=O)c2ccc(C)cc2)cc1,·,·,·,·,·,66*,2,
CSc1nc(-c2ccc(N(C)C)cc2)c(C#N)c(=O)n1C,-1,2,25,0.8,-4,6,·,
Cc1ccc(C(=O)NCC(=O)N(C)CC(=O)Nc2ccccc2Br)s1,·,·,·,·,·,-8,·,
Cc1ccc2nc(-c3ccc(SCC(=O)Nc4nnc(C)s4)nc3)[nH]c2c1,1,6,-7,1.1,1,32,·,
C=CCN=c1scc(-c2ccc(F)cc2)n1/N=C/c1ccccn1,1,-29,14,0.9,9,21,·,
COCCn1c2nc(=O)n(-c3ccccc3)c(=O)c-2nc2ccccc21,·,·,·,·,·,59*,38,
CN(C)CCNC(=O)c1cccc2ccc(-c3ccc(-c4ccccc4)cc3)nc12,·,·,·,·,·,95*,15,
COc1ccc(CC(=O)NC(C)c2nnc(SCC(=O)Nc3cc(C)ccc3OC)n2C)cc1 (stereo not given),0,10,2,1,-4,8,·,
Cc1ccc(C)c(OCCn2ccnc2)c1,·,·,·,·,·,-6,·,

# High-throughput results deposited in PubChem BioAssay by several laboratories.
